Laboratory results published in ChEMBL document CHEMBL1126653, “Structure-function studies of amphiphilic antibacterial peptides” (1993).
≈ marks a conversion by molar mass, not a printed value. Peptide text beside a SMILES is read from it.

Tests used:
Escherichia coli = test: Compound tested for in vitro susceptibility against ATCC strain 25922 of Escherichia coli; type: functional; settings: ATCC25922
In short: (§1)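 Microbroth dilution in Tryptic Soy Broth; inoculum 5×10^5 CFU/mL; plates incubated at 37 °C for 18-20 h; value reported as minimal inhibitory concentration (µg/mL).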

Staphylococcus aureus [1] = test: Compound tested for in vitro susceptibility against ATCC strain 29213 of Staphylococcus aureus; type: functional; in short: as §1
Pseudomonas aeruginosa [2] = test: Compound tested for in vitro susceptibility against ATCC strain 27853 of Pseudomonas aeruginosa; type: functional; settings: ATCC 27853; in short: as §1
Staphylococcus aureus [3] = test: Compound tested for the activity against Staphylococcus aureus strain 11; type: functional; in short: as §1
Staphylococcus aureus [4] = test: Compound tested for the activity against Staphylococcus aureus strain 5; type: functional; in short: as §1
Pseudomonas aeruginosa [5] = test: Compound tested for the antimicrobial activity against Pseudomonas aeruginosa strain 3; type: functional; in short: as §1
[6] = Hemolytic activity towards human erythrocytes is evaluated for magainin 2 at peptide concentration of 100 µg/mL; type: functional
In short: (§2)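 Washed human erythrocytes from healthy volunteers (3 mL packed cells, PBS pH 7.4 washes, diluted to 20 mL) exposed to peptide in PBS at 25-200 µg/mL, 30 min at 37 °C; supernatant absorbance at 576 nm after centrifugation; 0.1% Triton X-100 taken as 100% hemolysis; duplicates.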

Pseudomonas aeruginosa [7] = test: Compound tested for the antimicrobial activity against Pseudomonas aeruginosa strain 7; type: functional; in short: as §1
Staphylococcus aureus [8] = test: Compound tested for the activity against Staphylococcus aureus strain 10; type: functional; in short: as §1
Staphylococcus aureus [9] = test: Compound tested for the activity against Staphylococcus aureus strain 6; type: functional; in short: as §1
Pseudomonas aeruginosa [10] = test: Compound tested for the antimicrobial activity against Pseudomonas aeruginosa strain 5; type: functional; in short: as §1
[11] = test system: Acinetobacter calcoaceticus subsp. anitratus; test: Compound tested for the antimicrobial activity against Acinetobacter anitratus; type: functional, aeinetobacter anitrotap
In short: (§3)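 MIC by microbroth dilution in Tryptic Soy Broth; inoculum 5×10^5 CFU/mL; plates incubated 18-20 h at 37 °C; assay pH approximately 7.4.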

[12] = Hemolytic activity towards human erythrocytes is evaluated for magainin 2 at peptide concentration of 25 ug/mL; type: functional; in short: as §2
Pseudomonas aeruginosa [13] = test: Compound tested for the antimicrobial activity against Pseudomonas aeruginosa strain 4; type: functional; in short: as §1
Pseudomonas aeruginosa [14] = test: Compound tested for the antimicrobial activity against Pseudomonas aeruginosa strain 2; type: functional; in short: as §1
Pseudomonas aeruginosa [15] = test: Compound tested for the antimicrobial activity against Pseudomonas aeruginosa strain 11; type: functional; in short: as §1
Staphylococcus aureus [16] = test: Compound tested for the activity against Staphylococcus aureus strain 3; type: functional; in short: as §1
Pseudomonas aeruginosa [17] = test: Compound tested for the antimicrobial activity against Pseudomonas aeruginosa strain ATCC 25916; type: functional; in short: as §1
[18] = Hemolytic activity towards human erythrocytes is evaluated for magainin 2 at peptide concentration of 200 µg/mL; type: functional; in short: as §2
Staphylococcus aureus [19] = test: Compound tested for the activity against Staphylococcus aureus strain 7; type: functional; in short: as §1
Enterobacter cloacae [20] = test: Compound tested for the antimicrobial activity against Enterobacter cloacae ROS; type: functional; in short: as §3
Staphylococcus aureus [21] = test: Compound tested for the activity against Staphylococcus aureus strain 9; type: functional; in short: as §1
[22] = Hemolytic activity towards human erythrocytes is evaluated for magainin 2 at peptide concentration of 50 µg/mL; type: functional; in short: as §2
Staphylococcus aureus [23] = test: Compound tested for the activity against Staphylococcus aureus strain 4; type: functional; in short: as §1
Enterobacter cloacae [24] = test: Compound tested for the antimicrobial activity against Enterobacter cloacae; type: functional; in short: as §1
Pseudomonas aeruginosa [25] = test: Compound tested for the antimicrobial activity against Pseudomonas aeruginosa strain 9; type: functional; in short: as §1
Klebsiella pneumoniae = test: Compound tested for the antimicrobial activity against Klebsiella pneumoniae; type: functional; in short: as §3
Proteus mirabilis = test: Compound tested for the antimicrobial activity against Proteus mirabilis; type: functional; in short: as §1
Pseudomonas aeruginosa [26] = test: Compound tested for the antimicrobial activity against Pseudomonas aeruginosa strain 10; type: functional; in short: as §1
Pseudomonas aeruginosa [27] = test: Compound tested for the antimicrobial activity against Pseudomonas aeruginosa strain 8; type: functional; in short: as §1
Staphylococcus aureus [28] = test: Compound tested for the activity against Staphylococcus aureus strain 1; type: functional; in short: as §1
[29] = test system: Salmonella enterica subsp. enterica serovar Anatum; test: Compound tested for the antimicrobial activity against S. a natum; type: functional, salmoneila onotum; in short: as §1
Pseudomonas aeruginosa [30] = test: Compound tested for the antimicrobial activity against Pseudomonas aeruginosa strain 1; type: functional; in short: as §1
Staphylococcus aureus [31] = test: Compound tested for the activity against Staphylococcus aureus strain ATCC 28953; type: functional; in short: as §1
Staphylococcus aureus [32] = test: Compound tested for the activity against Staphylococcus aureus strain 2; type: functional; in short: as §1
Shigella flexneri = test: Compound tested for the antimicrobial activity against Shigella flexneri; type: functional; in short: as §3
Pseudomonas aeruginosa [33] = test: Compound tested for the antimicrobial activity against Pseudomonas aeruginosa strain 6; type: functional; in short: as §1
Staphylococcus aureus [34] = test: Compound tested for the activity against Staphylococcus aureus strain 8; type: functional; in short: as §1

MIC (Escherichia coli) [µg/mL] | MIC (Staphylococcus aureus [1]) [µg/mL] | MIC (Pseudomonas aeruginosa [2]) [µg/mL] | MIC (Staphylococcus aureus [3]) [µg/mL] | MIC (Staphylococcus aureus [4]) [µg/mL] | MIC (Pseudomonas aeruginosa [5]) [µg/mL] | MIC (Pseudomonas aeruginosa [7]) [µg/mL] | MIC (Staphylococcus aureus [8]) [µg/mL] | MIC (Staphylococcus aureus [9]) [µg/mL] | MIC (Pseudomonas aeruginosa [10]) [µg/mL] | MIC [11] [µg/mL] | MIC (Pseudomonas aeruginosa [13]) [µg/mL] | MIC (Pseudomonas aeruginosa [14]) [µg/mL] | MIC (Pseudomonas aeruginosa [15]) [µg/mL] | MIC (Staphylococcus aureus [16]) [µg/mL] | MIC (Pseudomonas aeruginosa [17]) [µg/mL] | Compound | Hemolysis [6] [%] | Hemolysis [12] [%] | Hemolysis [18] [%] | Hemolysis [22] [%] | also measured
25 (≈ 13.6 µM) | 200 (≈ 109 µM) | 50 (≈ 27.2 µM) |  |  |  |  |  |  |  |  |  |  |  |  |  | CC(C)C[C@H](NC(=O)[C@H](C)NC(=O)[C@H](CCCCN)NC(=O)[C@H](C)NC(=O)[C@H](CC(C)C)NC(=O)[C@H](CCCCN)NC(=O)[C@H](C)NC(=O)[C@H](CC(C)C)NC(=O)[C@H](CCCCN)NC(=O)[C@H](CCCCN)NC(=O)[C@H](C)NC(=O)[C@H](CC(C)C)NC(=O)[C@H](CCCCN)NC(=O)[C@H](CCCCN)NC(=O)[C@H](C)NC(=O)[C@H](CC(C)C)NC(=O)[C@@H](N)CCCCN)C(=O)O (H-KLAKKLAKKLAKLAKAL-OH) |  |  |  |  | 
6.25 (≈ 2.88 µM) |  | 12.5 (≈ 5.76 µM) | 25 (≈ 11.5 µM) | 50 (≈ 23 µM) | 6.25 (≈ 2.88 µM) | 6.25 (≈ 2.88 µM) | 25 (≈ 11.5 µM) | 25 (≈ 11.5 µM) | 12.5 (≈ 5.76 µM) | 6.25 (≈ 2.88 µM) | 12.5 (≈ 5.76 µM) | 12.5 (≈ 5.76 µM) | 25 (≈ 11.5 µM) | 25 (≈ 11.5 µM) | 3.12 (≈ 1.44 µM) | CC(C)C[C@H](NC(=O)[C@H](CCCCN)NC(=O)[C@H](CC(C)C)NC(=O)[C@H](Cc1ccccc1)NC(=O)[C@H](CCCCN)NC(=O)[C@H](CCCCN)NC(=O)[C@H](C)NC(=O)[C@H](Cc1ccccc1)NC(=O)[C@H](CCCCN)NC(=O)[C@H](CCCCN)NC(=O)[C@H](Cc1ccccc1)NC(=O)[C@H](CC(C)C)NC(=O)[C@@H](N)CCCCN)C(=O)N[C@@H](Cc1ccccc1)C(=O)N[C@@H](CCCCN)C(=O)N[C@@H](C)C(=O)N[C@@H](Cc1c[nH]c2ccccc12)C(=O)O (H-KLFKKFAKKFLKLFKAW-OH) | 26 | 5 | 40 | 15 | MIC (Staphylococcus aureus [19]): 25 µg/mL (≈ 11.5 µM); MIC (Enterobacter cloacae [20]): 12.5 µg/mL (≈ 5.76 µM); MIC (Staphylococcus aureus [21]): 50 µg/mL (≈ 23 µM); MIC (Staphylococcus aureus [23]): 25 µg/mL (≈ 11.5 µM); MIC (Enterobacter cloacae [24]): 6.25 µg/mL (≈ 2.88 µM); MIC (Pseudomonas aeruginosa [25]): > 100 µg/mL; MIC (Klebsiella pneumoniae): 12.5 µg/mL (≈ 5.76 µM); MIC (Proteus mirabilis): > 100 µg/mL; MIC (Pseudomonas aeruginosa [26]): 50 µg/mL (≈ 23 µM); MIC (Pseudomonas aeruginosa [27]): 12.5 µg/mL (≈ 5.76 µM); MIC (Staphylococcus aureus [28]): 3.12 µg/mL (≈ 1.44 µM); MIC [29]: 12.5 µg/mL (≈ 5.76 µM); MIC (Pseudomonas aeruginosa [30]): 6.25 µg/mL (≈ 2.88 µM); MIC (Staphylococcus aureus [31]): 25 µg/mL (≈ 11.5 µM); MIC (Staphylococcus aureus [32]): 25 µg/mL (≈ 11.5 µM); MIC (Shigella flexneri): 3.12 µg/mL (≈ 1.44 µM); MIC (Pseudomonas aeruginosa [33]): 25 µg/mL (≈ 11.5 µM); MIC (Staphylococcus aureus [34]): 25 µg/mL (≈ 11.5 µM)
6.25 (≈ 2.68 µM) | 50 (≈ 21.5 µM) | 3.12 (≈ 1.34 µM) | 25 (≈ 10.7 µM) | 12.5 (≈ 5.37 µM) | 12.5 (≈ 5.37 µM) | 12.5 (≈ 5.37 µM) | 25 (≈ 10.7 µM) | 12.5 (≈ 5.37 µM) | 12.5 (≈ 5.37 µM) | 3.12 (≈ 1.34 µM) | 12.5 (≈ 5.37 µM) | 3.12 (≈ 1.34 µM) | > 100 | 25 (≈ 10.7 µM) | 3.12 (≈ 1.34 µM) | CC(C)C[C@H](NC(=O)[C@H](CCCCN)NC(=O)[C@H](CC(C)C)NC(=O)[C@H](Cc1c[nH]c2ccccc12)NC(=O)[C@H](CCCCN)NC(=O)[C@H](CCCCN)NC(=O)[C@H](C)NC(=O)[C@H](Cc1c[nH]c2ccccc12)NC(=O)[C@H](CCCCN)NC(=O)[C@H](CCCCN)NC(=O)[C@H](Cc1c[nH]c2ccccc12)NC(=O)[C@H](CC(C)C)NC(=O)[C@@H](N)CCCCN)C(=O)N[C@@H](Cc1c[nH]c2ccccc12)C(=O)N[C@@H](CCCCN)C(=O)N[C@@H](C)C(=O)N[C@@H](Cc1c[nH]c2ccccc12)C(=O)O (H-KLWKKWAKKWLKLWKAW-OH) | 31 | 10 | 55 | 18 | MIC (Staphylococcus aureus [19]): 25 µg/mL (≈ 10.7 µM); MIC (Enterobacter cloacae [20]): 25 µg/mL (≈ 10.7 µM); MIC (Staphylococcus aureus [21]): 25 µg/mL (≈ 10.7 µM); MIC (Staphylococcus aureus [23]): 12.5 µg/mL (≈ 5.37 µM); MIC (Enterobacter cloacae [24]): < 0.39 µg/mL; MIC (Pseudomonas aeruginosa [25]): > 100 µg/mL; MIC (Klebsiella pneumoniae): 12.5 µg/mL (≈ 5.37 µM); MIC (Proteus mirabilis): > 100 µg/mL; MIC (Pseudomonas aeruginosa [26]): 25 µg/mL (≈ 10.7 µM); MIC (Pseudomonas aeruginosa [27]): 12.5 µg/mL (≈ 5.37 µM); MIC (Staphylococcus aureus [28]): 12.5 µg/mL (≈ 5.37 µM); MIC [29]: 12.5 µg/mL (≈ 5.37 µM); MIC (Pseudomonas aeruginosa [30]): 6.25 µg/mL (≈ 2.68 µM); MIC (Staphylococcus aureus [31]): 25 µg/mL (≈ 10.7 µM); MIC (Staphylococcus aureus [32]): 6.25 µg/mL (≈ 2.68 µM); MIC (Shigella flexneri): 3.12 µg/mL (≈ 1.34 µM); MIC (Pseudomonas aeruginosa [33]): > 100 µg/mL; MIC (Staphylococcus aureus [34]): 25 µg/mL (≈ 10.7 µM)

Compound | MIC (Escherichia coli) [µg/mL] | MIC (Staphylococcus aureus [1]) [µg/mL] | MIC (Pseudomonas aeruginosa [2]) [µg/mL] | MIC (Staphylococcus aureus [3]) [µg/mL] | MIC (Staphylococcus aureus [4]) [µg/mL] | MIC (Pseudomonas aeruginosa [5]) [µg/mL] | MIC (Pseudomonas aeruginosa [7]) [µg/mL] | MIC (Staphylococcus aureus [8]) [µg/mL] | MIC (Staphylococcus aureus [9]) [µg/mL] | MIC (Pseudomonas aeruginosa [10]) [µg/mL] | MIC [11] [µg/mL] | MIC (Pseudomonas aeruginosa [13]) [µg/mL] | MIC (Pseudomonas aeruginosa [14]) [µg/mL] | MIC (Pseudomonas aeruginosa [15]) [µg/mL] | MIC (Staphylococcus aureus [16]) [µg/mL] | MIC (Pseudomonas aeruginosa [17]) [µg/mL] | Hemolysis [6] [%] | Hemolysis [12] [%] | Hemolysis [18] [%] | Hemolysis [22] [%] | also measured
CC(C)C[C@H](NC(=O)[C@H](CCCCN)NC(=O)[C@H](CCCCN)NC(=O)[C@H](Cc1c[nH]c2ccccc12)NC(=O)[C@@H](N)CCCCN)C(=O)N[C@@H](C)C(=O)N[C@@H](CCCCN)C(=O)N[C@@H](CCCCN)C(=O)N[C@@H](Cc1c[nH]c2ccccc12)C(=O)O (H-KWKKLAKKW-OH) | 25 (≈ 20.6 µM) | 25 (≈ 20.6 µM) | 12.5 (≈ 10.3 µM) |  |  |  |  |  |  |  |  |  |  |  |  |  | 0 | 0 | 0 | 0 | 
